# In PubChem BioAssay:
# The source made the active and inactive calls.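 Rule for the calls: active = growth inhibition above 25% in both replicates, a cutoff set 3 SD above the mean; inconclusive = above 25% in only one replicate; inactive = the rest.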
# Assay: OD615 S. cerevisiae growth inhibition, permissive medium, pilot counter-assay, permissive growth control for S. cerevisiae lifespan shortening project (AID 705)
# Details: OD615, 24 h, at 10 µM, stronger effect = higher value
# Method in brief: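 System: S. cerevisiae with engineered DeaD lifespan system / Measured by: absorbance (optical density) at 615 nm / Read-out: reduction in yeast growth (OD615) / Times: 4 h cell pre-growth, 24 h exposure at 30 °C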
row,SMILES,growth inhibition
1,COc1ccc(-c2noc(-c3ccccc3F)n2)cc1,-9.92% (inactive)
2,CCOC(=O)N1CCN(C(=O)C(C)(C)Oc2ccc(Cl)cc2)CC1,-8.16% (inactive)
3,CCOc1ccc(C2CC(c3ccc(CC)cc3)Nc3nc(N)nn32)cc1 (configuration not stated),13.7% (inactive)
4,O=C(Cn1cc2c(n1)CCCCC2)NCc1ccccn1,-5.75% (inactive)
5,O=C(Nc1ccc(Cl)cn1)c1cccc(F)c1,-8.65% (inactive)
6,CCCn1c(C(O)c2ccc3c(c2)OCO3)nc2ccccc21 (configuration not stated),1.37% (inactive)
7,COc1ccc(-n2nc3c(c2NC(=O)c2ccc(Br)cc2)CS(=O)C3)cc1 (configuration not stated),-4.15% (inactive)
8,CC1CCCCN1c1nnc(NC(=O)Cn2c(=O)oc3ccccc32)s1 (configuration not stated),-4.21% (inactive)
9,Cc1ncc(CO)c2cc(S(=O)(=O)c3ccc(F)cc3)c(=O)oc12,-11.8% (inactive)
10,COc1ccc(C/C(N)=N/n2cnnc2)cc1,2.64% (inactive)
11,Cc1cc(C)cc(N(CC(=O)N2CCN(Cc3ccccc3)CC2)S(=O)(=O)c2c(C)noc2C)c1,-13.5% (inactive)
12,COc1ccccc1NC(=O)Cn1cnc2c(oc3ccccc32)c1=O,-11.8% (inactive)
13,O=C1CCCC2=C1C1(O)C(=O)c3ccccc3C1(O)O2 (configuration not stated),-7.89% (inactive)
14,Cc1cc(C)c(NC(=O)C(C)(C)C)c(Cl)c1,-6.4% (inactive)
15,Cc1c(NC(=O)Oc2ccccc2)sc(=S)n1C,14.5% (inactive)
16,O=C(c1ccc(CN2CCOCC2)cc1)N1CCN(Cc2ccccc2)CC1,-15% (inactive)
17,Cc1cccc(N(C)c2cc(C)nc3ncnn23)c1,2.75% (inactive)
